Data on 29 compounds can be found in ChEMBL document CHEMBL4229494, “Novel tertiary sulfonamides as potent anti-cancer agents” (Bioorg Med Chem, 2018).

A short description of data set [1]: Inhibition of Wnt3A-induced Wnt transcription (unknown origin) expressed in HEK293 cells coexpressing TK-driven Rluc after 20 to 22 hrs by super-top flash reporter gene assay. The class given is cell-based. The following applies: Homo sapiens. In a few lines: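 HEK-293 cells (DMEM, 10% FBS) were co-transfected with Super(8x)TOPflash, a Wnt3A expression vector and TK-driven Renilla luciferase. After 8 h at 37 °C, 5% CO2, cells were seeded at 25,000/well and treated at 1.6, 8, 40, 200, 1000 or 5000 nM, or with DMSO, for 20-22 h in triplicate. Firefly/Renilla luminescence was taken relative to DMSO, and IC50 was found by nonlinear regression.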
(Reporter assays use an easily measured gene product as a stand-in for the process of interest.)

Data set [2] is described as follows: Lipophilicity, log D of the compound at pH 3. It counts as physicochemical. The settings on record: buffer.
The nature of data set [3]: Solubility of the compound. The class given is physicochemical.
Data set [4] is described as follows: Lipophilicity, log D of the compound at pH 7. It counts as physicochemical. The settings on record: buffer.
Data set [5] deals with MDA-MB-231. Briefly: Antitumor activity against human MDA-MB-231 cells xenografted in athymic nude mouse assessed as decrease in tumor volume at 5 mg/kg, ip administered per week for 16 days relative to control. The class given is functional. Set-up: scale not given: the % may be the effect or the level left. For orientation: A xenograft is tissue or cells of one species grown in another, often human tumour cells in immunodeficient mice.

Data set [6] has as its system MCF7. Briefly: Antiproliferative activity against human MCF7 cells after 24 hrs by SYBR green dye based fluorescence assay. It counts as functional, cell-based. The settings on record: MCF7, 24 h. Put shortly: (§1)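 Cells were plated at 500/well in DMEM/10% FBS and allowed to attach for 24 h at 37 °C, 5% CO2. They were then exposed to 1.6 nM–5 µM or DMSO. One plate was harvested every 24 h over 7 days and frozen at -20 °C. DNA was quantified by SYBR Green fluorescence (Ex495/Em535). Triplicate values relative to DMSO went to nonlinear regression for IC50.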

Data set [7] has as its system MDA-MB-231. The data set is described as follows: Antiproliferative activity against human MDA-MB-231 cells after 24 hrs by SYBR green dye based fluorescence assay. It counts as functional, cell-based. The settings on record: MDA-MB-231, 24 h. In a few lines:
as §1

For data set [8], the system named is MCF7. The data set is described as follows: Induction of apoptosis in human MCF7 cells after 24 hrs by caspase-Glo 3/7 reagent based luminescence assay. It counts as functional, cell-based. The following applies: MCF7, 24 h. Put shortly:
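MCF-7 cells were plated at 25,000/well (DMEM, 10% FBS) and grown 24 h, then treated at 1.6 nM–5 µM or with DMSO for 24 h. Caspase 3/7 activity was read by Caspase-Glo 3/7 luminescence. Triplicate signals relative to DMSO were analysed by nonlinear regression.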

Converted amounts (≈) assume the structure as drawn.

Usually IC50 stands for the point on the concentration scale where inhibition reaches its midpoint. Consider `O=C1CCCN1c1ccc(S(=O)(=O)N2CCCc3cc(C(F)(F)F)ccc32)cc1`, for which the IC50 in data set [1] worked out at 54 nM.
In the case of `O=C1CCCN1c1ccc(S(=O)(=O)N2CCN(CCO)c3ccccc32)cc1`, in data set [1], the IC50 was > 5000 nM.
For orientation: logD means lipophilicity at a set pH, counting ionised and neutral species. By solubility is commonly meant how much of the substance goes into solution per volume. As to `CC1CN(C)c2ccccc2N1S(=O)(=O)c1ccc(N2CCCC2=O)cc1` (racemic), the results for the logD in data set [2] and in data set [4] were 3.3 and 3.6, respectively. The compound also displayed an IC50 in data set [1] of 9 nM. This compound yielded a solubility in data set [3] of 23.1 µM (≈ 8.9 µg/mL).
Take `COc1cccc2c1C(=O)c1c(O)c3c(c(O)c1C2=O)C[C@@](O)(C(=O)CO)C[C@@H]3O[C@H]1C[C@H](N)[C@H](O)[C@H](C)O1` [DOXORUBICIN]: the Activity in the data set on MDA-MB-231 [5] is reported as 84.3%.
`O=C1CCCN1c1ccc(S(=O)(=O)N2CCOc3ccccc32)cc1`: the logD in data set [2] and in data set [4] was 1.7 throughout. Also, the IC50 in data set [1] turned out to be 10 nM. This compound also showed a solubility in data set [3] of 26.6 µM (≈ 9.53 µg/mL).
For the compound `O=C1CCCN1c1ccc(S(=O)(=O)Nc2cccc3ccccc23)cc1`, the IC50 in data set [1] was > 5000 nM.
On the same count and under the same terms, the value for `O=C1CCCN1c1ccc(C(=O)N2CCCc3ccccc32)cc1` was > 5000 nM.
What is called EC50 is the concentration at which the effect is half-maximal. On to `COc1ccc2c(c1)CCCN2S(=O)(=O)c1ccc(N2CCCC2=O)cc1`, for which the concentration for half-maximal inhibition (IC50) in data set [1] worked out at 6 nM; in the data set with MCF7 [6], 25 nM; in the data set with MDA-MB-231 [7] it was 20 nM. The same compound came in with an EC50 in the data set with MCF7 [8] of 16 nM.
With `Cc1ccc2c(c1)CCCN2S(=O)(=O)c1ccc(N2CCCC2=O)cc1`, the IC50 in data set [1] came out at 7 nM; in the data set with MCF7 [6], 15 nM; with MDA-MB-231 [7] it was 17 nM. This compound also registered an EC50 in the data set on MCF7 [8] of 61 nM.
`O=S(=O)(c1ccc(N2CCC=N2)cc1)N1CCCc2ccccc21`: the logD in data set [2] was 1.5; in data set [4], 2.9. In addition, 15 nM corresponded to half-maximal inhibition in data set [1] (IC50). The same compound registered a solubility in data set [3] of 19 µM (≈ 6.49 µg/mL).
For `O=C1CCCN1c1ccc(S(=O)(=O)N2CCc3ccccc3C2)cc1`, the IC50 in data set [1] is 634 nM.
Take `O=S(=O)(c1ccc(N2CCCC2)cc1)N1CCCc2ccccc21`: the results for the logD in data set [2] and in data set [4] were 3.6 and 3.7, respectively. Moreover, in data set [1], the IC50 worked out at 20 nM. Besides, in data set [3], the solubility was < 0.5 µM.
With `O=S(=O)(c1ccc(-n2cncn2)cc1)N1CCCc2ccccc21`, the IC50 (in data set [1]; in the data set with MCF7 [6]; in the data set with MDA-MB-231 [7]) was > 5000 nM each time. Besides, the EC50 in the data set on MCF7 [8] is > 5000 nM.
As to `COc1ccc2c(c1)N(C)CCN2S(=O)(=O)c1ccc(N2CCCC2=O)cc1`, the logD came out at 2.9 in data set [2] and 3 in data set [4]. Besides, the IC50 in data set [1] stood at 17 nM; with MCF7 [6], 14 nM; with MDA-MB-231 [7] it was 14 nM. The solubility in data set [3] is 69.6 µM (≈ 27.9 µg/mL). It took 46 nM to reach a half-maximal effect with MCF7 [8] (EC50).
For `O=C1CCCN1c1ccc(S(=O)(=O)N2CCc3ccccc32)cc1`, the IC50 in data set [1] is > 5000 nM.
As for `CN1CCN(S(=O)(=O)c2ccc(N3CCCC3)cc2)c2ccccc21`, the IC50 in data set [1] came out at 7 nM; in the data set with MCF7 [6], 4 nM; in the data set with MDA-MB-231 [7] it was 16 nM. In addition, in the data set with MCF7 [8], the EC50 amounted to 6 nM.
In the case of `CC(=O)N(C)c1ccc(S(=O)(=O)N2CCCc3ccccc32)cc1`, the IC50 in data set [1] was > 5000 nM.
Turning to `CN1CCN(S(=O)(=O)c2ccc(N3CCC=N3)cc2)c2ccccc21`, the IC50 was 18 nM in data set [1], 7 nM in the data set on MCF7 [6] and 13 nM in the data set on MDA-MB-231 [7]. In the data set with MCF7 [8], this compound returned an EC50 of 5 nM.
For `O=C1CCCN1c1ccc(S(=O)(=O)N2CCCc3ncccc32)cc1`, in data set [1], the IC50 is > 5000 nM.
With `CC(C)(C)c1ccc2c(c1)CCCN2S(=O)(=O)c1ccc(N2CCCC2=O)cc1`, the figures for the IC50 (in data set [1]; with MCF7 [6]; with MDA-MB-231 [7]) were 660 nM, 318 nM and 608 nM, respectively. Also, in the data set with MCF7 [8], the EC50 was determined as 307 nM.
Regarding `O=C1CCCN1c1ccc(S(=O)(=O)N2CCCc3ccccc32)cc1`, the logD in data set [2] and in data set [4] was 2.5 each time. Besides, the IC50 in data set [1] stood at 25 nM; in the data set on MCF7 [6], 17 nM; in the data set with MDA-MB-231 [7], 15 nM. For the same compound, the concentration in solution in data set [3] (solubility) was 7.8 µM (≈ 2.78 µg/mL). The EC50 in the data set on MCF7 [8] turned out to be 23 nM.
As for `CC1CCc2ccccc2N1S(=O)(=O)c1ccc(N2CCCC2=O)cc1` (racemic), the IC50 in data set [1] was found to be 11 nM.
On to `O=C1CCCN1c1ccc(S(=O)(=O)N2CCCc3cc(Cl)ccc32)cc1`, for which the logD in data set [2] and in data set [4] was 3.1 throughout. Further, half-maximal inhibition in data set [1] (IC50) was put at 13 nM. This compound came in with a solubility in data set [3] of 2.9 µM (≈ 1.13 µg/mL).
For `O=C1CCCN1c1ccc(S(=O)(=O)N2CCNc3ccccc32)cc1`, the IC50 in data set [1] was > 5000 nM.
The same measure, in the same setting: the value for `O=C1CCCCN1c1ccc(S(=O)(=O)N2CCCc3ccccc32)cc1` was > 5000 nM; that for `O=C1CCCN1c1ccc(S(=O)(=O)N2CCCCC2)cc1` was > 5000 nM.
On the same count and under the same terms, the value for `O=C1CCCN1c1ccc(S(=O)(=O)N2CCCC3CCCCC32)cc1` (configuration not stated) was > 5000 nM; that for `O=S(=O)(c1ccc(-n2cccn2)cc1)N1CCCc2ccccc21` was 1650 nM.
Turning to `CCCN(c1ccccc1)S(=O)(=O)c1ccc(N2CCCC2=O)cc1`, the IC50 (in data set [1]; in the data set on MCF7 [6]; with MDA-MB-231 [7]) was > 5000 nM in each case. In the data set with MCF7 [8], the EC50 is > 5000 nM.
